Test results from the RNAGym collection of RNA variant scans (doi:10.1126/science.aae0568).
Variants at the floor of the assay were thinned out.

B1: tRNA (parent)
chain: GUUCCGUUGGCGUAAUGGUAACGCGUCUCCCUCCUAAGGAGAAGACUGCGGGUUCGAGUCCCGUACGGAACG

Variants of: B1
Assay: yeast fitness relative to wild type (ratio to wild type); higher = fitter; tRNA-Arg(CCU), competitive growth, 37 C, YPD
In short: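 Start and end populations of a pooled competition were compared by 100-nucleotide paired-end sequencing of gene amplicons. The Saccharomyces cerevisiae strains carried tRNA-Arg(CCU) gene variants at the native genomic locus, synthesised with a 3% per-site mutation rate at 69 sites, and competed in YPD at 37°C for 24 hours in six parallel replicates. Darwinian fitness relative to wild type was based on the change in genotype frequencies. Genotypes required ≥ 100 starting reads, and estimates < 0.5 were set to 0.5.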

Question: With C22U U32C C46U U54G A70U as the variant, how does the yeast fitness read?
Answer: The yeast fitness was 0.655.

Question: With C22U G50U as the variant, how does the yeast fitness read?
Answer: The yeast fitness was 0.669.

Question: With C22U G50A as the variant, how does the yeast fitness read?
Answer: Its yeast fitness is 0.875.

Question: For C22U G50C, which yeast fitness is on record?
Answer: The yeast fitness was 0.818.

Question: With C22U C31A C60G as the variant, how does the yeast fitness read?
Answer: Its yeast fitness is no more than 0.5.

Question: With C22U C31A C60U as the variant, how does the yeast fitness read?
Answer: The yeast fitness was no more than 0.5.

Question: Which yeast fitness does the source give for G23A C30U A37C U54C here?
Answer: Its yeast fitness is no more than 0.5.

Question: Which yeast fitness does the source give for C22U C61G A69G here?
Answer: The yeast fitness was 0.574.

Question: Which yeast fitness does the source give for G23A C55A C61A here?
Answer: The yeast fitness was 0.568.

Question: With C22U C66U A69U as the variant, how does the yeast fitness read?
Answer: Its yeast fitness is 0.6.

Question: Which yeast fitness does the source give for G23A C30U C49A A57U A70C here?
Answer: The yeast fitness was no more than 0.5.

Question: With C22U G48A G56A C60U as the variant, how does the yeast fitness read?
Answer: Its yeast fitness is no more than 0.5.

Question: For C22U C33G G58A C66U, which yeast fitness is on record?
Answer: Its yeast fitness is 0.595.

Question: With C22U U32C C46G U53G G68C as the variant, how does the yeast fitness read?
Answer: The yeast fitness was 0.544.

Question: For G23A C29U C30A C46G, which yeast fitness is on record?
Answer: The yeast fitness was no more than 0.5.

Question: With G23A A65C as the variant, how does the yeast fitness read?
Answer: The yeast fitness was 0.816.

Question: Which yeast fitness does the source give for G23A A65U here?
Answer: Its yeast fitness is 0.916.

Question: Which yeast fitness does the source give for G23A A65G here?
Answer: The yeast fitness was 0.907.

Question: For G23A C33G A43C, which yeast fitness is on record?
Answer: Its yeast fitness is no more than 0.5.

Question: For C22U C33G C34A A43C C55U, which yeast fitness is on record?
Answer: The yeast fitness was no more than 0.5.

Question: With G23A C30U U35G A45U A57C as the variant, how does the yeast fitness read?
Answer: Its yeast fitness is 0.533.

Question: Which yeast fitness does the source give for C22U G39C C62U here?
Answer: Its yeast fitness is 0.51.

Question: Which yeast fitness does the source give for C22U C33U C34A G38C here?
Answer: The yeast fitness was no more than 0.5.

Question: For G23A G38C A40C A43C, which yeast fitness is on record?
Answer: Its yeast fitness is no more than 0.5.

Question: With C22U G23C C55U C60G A70C as the variant, how does the yeast fitness read?
Answer: Its yeast fitness is no more than 0.5.

Question: For G23A C49U U54C, which yeast fitness is on record?
Answer: The yeast fitness was no more than 0.5.

Question: For G23A C30U A69G A70G, which yeast fitness is on record?
Answer: The yeast fitness was no more than 0.5.

Question: With C22U G63C as the variant, how does the yeast fitness read?
Answer: Its yeast fitness is 0.67.

Question: For G23A G38A C55U, which yeast fitness is on record?
Answer: Its yeast fitness is no more than 0.5.

Question: With G23A A43U G50A U54G G68C as the variant, how does the yeast fitness read?
Answer: The yeast fitness was no more than 0.5.

Question: Which yeast fitness does the source give for G23A A36G A69C here?
Answer: Its yeast fitness is 0.708.

Question: For C22U U32G C34U A40G C66U, which yeast fitness is on record?
Answer: The yeast fitness was 0.647.

Question: With C22U U35A C66U as the variant, how does the yeast fitness read?
Answer: The yeast fitness was no more than 0.5.

Question: Which yeast fitness does the source give for C22U G51C A65U here?
Answer: The yeast fitness was no more than 0.5.

Question: Which yeast fitness does the source give for G23A A45G A69C here?
Answer: Its yeast fitness is 0.507.

Question: For C22U G56C A57C C61G, which yeast fitness is on record?
Answer: Its yeast fitness is no more than 0.5.

Question: Which yeast fitness does the source give for C22U C34G here?
Answer: Its yeast fitness is 0.597.

Question: For C22U C30U C33U A45C G56C G68C, which yeast fitness is on record?
Answer: Its yeast fitness is no more than 0.5.

Question: Which yeast fitness does the source give for C22U C49A here?
Answer: The yeast fitness was 0.682.

Question: For C22U C34G G39A C49U, which yeast fitness is on record?
Answer: Its yeast fitness is no more than 0.5.

Question: With C22U C49U U64A A70U as the variant, how does the yeast fitness read?
Answer: The yeast fitness was no more than 0.5.

Question: With G23A C27U A69G as the variant, how does the yeast fitness read?
Answer: Its yeast fitness is no more than 0.5.

Question: For G23A G39C A40G, which yeast fitness is on record?
Answer: Its yeast fitness is no more than 0.5.

Question: With C22U G56A as the variant, how does the yeast fitness read?
Answer: The yeast fitness was 0.734.

Question: For C22U U64C, which yeast fitness is on record?
Answer: The yeast fitness was 0.977.

Question: Which yeast fitness does the source give for C22U C46G C55A here?
Answer: Its yeast fitness is no more than 0.5.

Question: For C22U U54C C55A A65G C66U, which yeast fitness is on record?
Answer: The yeast fitness was no more than 0.5.

Question: Which yeast fitness does the source give for G23A C24G G25A G48A here?
Answer: The yeast fitness was no more than 0.5.

Question: For C22U G25A A42C C49G U59A A65U, which yeast fitness is on record?
Answer: The yeast fitness was no more than 0.5.

Question: Which yeast fitness does the source give for C22U U47C G51C here?
Answer: Its yeast fitness is 0.54.

Question: Which yeast fitness does the source give for C22U G38A G67C here?
Answer: Its yeast fitness is no more than 0.5.

Question: For G23A C31U C33G G63U, which yeast fitness is on record?
Answer: Its yeast fitness is no more than 0.5.

Question: With C22U C34U A36U U53C as the variant, how does the yeast fitness read?
Answer: Its yeast fitness is no more than 0.5.

Question: With G23A C29G as the variant, how does the yeast fitness read?
Answer: The yeast fitness was 0.625.

Question: With G23A C29U as the variant, how does the yeast fitness read?
Answer: Its yeast fitness is 0.923.

Question: For G23A C29A, which yeast fitness is on record?
Answer: Its yeast fitness is 0.536.

Question: With C22U G38A A40C as the variant, how does the yeast fitness read?
Answer: The yeast fitness was 0.541.

Question: For C22U G48A, which yeast fitness is on record?
Answer: Its yeast fitness is 0.89.

Question: For G23A C30A C55U, which yeast fitness is on record?
Answer: Its yeast fitness is no more than 0.5.

Question: Which yeast fitness does the source give for C22U C33G G41C here?
Answer: Its yeast fitness is no more than 0.5.

Question: For G23A C27A U54A G56A C66G, which yeast fitness is on record?
Answer: The yeast fitness was no more than 0.5.

Question: Which yeast fitness does the source give for C22U U47A here?
Answer: Its yeast fitness is 0.77.

Question: For C22U U47C, which yeast fitness is on record?
Answer: The yeast fitness was 0.857.

Question: For G23A C46U U59C, which yeast fitness is on record?
Answer: The yeast fitness was 0.587.

Question: For G23A C27U C60G, which yeast fitness is on record?
Answer: Its yeast fitness is 0.525.

Question: Which yeast fitness does the source give for C22U U26A C29U G52C here?
Answer: The yeast fitness was 0.624.

Question: With C22U C33U G52A C66U as the variant, how does the yeast fitness read?
Answer: Its yeast fitness is no more than 0.5.

Question: For G23A C61U G67A, which yeast fitness is on record?
Answer: The yeast fitness was 0.525.

Question: With G23A G39C A69U as the variant, how does the yeast fitness read?
Answer: The yeast fitness was no more than 0.5.

Question: Which yeast fitness does the source give for G23A A37G G68A here?
Answer: Its yeast fitness is 0.682.

Question: With G23A C62A as the variant, how does the yeast fitness read?
Answer: Its yeast fitness is 0.516.

Question: Which yeast fitness does the source give for G23A C34A G52C G63C here?
Answer: Its yeast fitness is no more than 0.5.

Question: With G23A C30U U54C as the variant, how does the yeast fitness read?
Answer: Its yeast fitness is 0.528.

Question: With C22U G48A U54C as the variant, how does the yeast fitness read?
Answer: The yeast fitness was 0.601.

Question: With G23A C24G C29U G41A as the variant, how does the yeast fitness read?
Answer: The yeast fitness was no more than 0.5.

Question: With G23A C30U A70C as the variant, how does the yeast fitness read?
Answer: Its yeast fitness is no more than 0.5.

Question: Which yeast fitness does the source give for C22U U26G U35A A45G G50A here?
Answer: Its yeast fitness is 0.648.

Question: Which yeast fitness does the source give for G23A A37C C49U C62U A70G here?
Answer: The yeast fitness was no more than 0.5.

Question: Which yeast fitness does the source give for G23A C30G C55U G63A here?
Answer: The yeast fitness was 0.582.

Question: For C22U C33U A42U A69C, which yeast fitness is on record?
Answer: Its yeast fitness is 0.629.

Question: For C22U C31G G50A, which yeast fitness is on record?
Answer: Its yeast fitness is 0.606.

Question: With G23A A40U C49U C60A G63A as the variant, how does the yeast fitness read?
Answer: The yeast fitness was no more than 0.5.

Question: Which yeast fitness does the source give for G23A C55U here?
Answer: The yeast fitness was 0.625.
